From publication PMC8380758 (ACS chemical biology, 2021)
Substitutions are numbered along the chain they refer to. No end group written: not given here.

T1: GST–PHD1 WT (KDM5A S287–K347) (UniProt P29375 287-347)
T1 sequence (looked up): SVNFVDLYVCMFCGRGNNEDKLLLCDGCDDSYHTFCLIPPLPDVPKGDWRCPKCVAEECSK

T2: GST–PHD1 Y294A (KDM5A S287–K347) (UniProt P29375 287-347, Y294A)
T2 sequence (looked up): T1 sequence (looked up) with Y8A

T3: GST–PHD1 V330A (KDM5A S287–K347) (UniProt P29375 287-347, V330A)
T3 sequence (looked up): T1 sequence (looked up) with V44A

T4: GST–PHD1 D292N (KDM5A S287–K347) (UniProt P29375 287-347, D292N)
T4 sequence (looked up): T1 sequence (looked up) with D6N

T5: PHD1 domain of histone demethylase KDM5A (S287–E344) (UniProt P29375 287-344, 15N- or 13C-,15N-labeled)
T5 sequence (looked up): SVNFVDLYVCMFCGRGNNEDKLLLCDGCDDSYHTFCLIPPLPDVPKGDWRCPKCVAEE

B1: histone H3K4me2 10mer peptide (peptide, UniProt P68431 2-11, looked up)
peptide: ARTK(Me2)QTARKS
B2: histone H3K4me3 10mer peptide (peptide, UniProt P68431 2-11, looked up)
peptide: ARTK(Me3)QTARKS
B3: histone H3 10mer peptide (A1–S10), unmodified (peptide, UniProt P68431 2-11, looked up)
peptide: ARTKQTARKS
B4: histone H3K4me1 10mer peptide (peptide, UniProt P68431 2-11, looked up)
peptide: ARTK(Me)QTARKS

How the values were obtained:
[1] = test system: PHD1 (S287–E344) of KDM5A; assay: 2D 1H,15N HSQC NMR peptide titration; assay type: binding; settings: 200 μM 15N-labeled PHD1, 298 K, pH 7.5
Method in brief: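 15N-labelled KDM5A PHD1 (S287–E344) from GST fusion, GST removed by TEV, then Ni-resin pass and gel filtration. […] Buffer was 50 mM HEPES, NaCl, 0.5 mM TCEP, 0.1 mM ZnCl2, pH 7.5, 5% D2O, 298 K. CSP = √[(ΔH² + (0.2ΔN)²)/2].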

GST–PHD1 (KDM5A) Y294F = assay: Fluorescence polarization binding, Y294F mutant; settings: FP, H3K4 10mer peptides
PHD1KDM5B = settings: ref [13],[14]; cited from earlier work
[2] = target: T1, GST–PHD1 WT (KDM5A S287–K347); assay: fluorescence polarisation
[3] = target: T2, GST–PHD1 Y294A (KDM5A S287–K347); assay: fluorescence polarisation
[4] = target: T3, GST–PHD1 V330A (KDM5A S287–K347); assay: fluorescence polarisation
[5] = target: T4, GST–PHD1 D292N (KDM5A S287–K347); assay: fluorescence polarisation
[6] = target: T5, PHD1 domain of histone demethylase …; assay: NMR titration

Row | Molecule | interaction strength indicated by slow–intermediate exchange [1] | impact of mutation on binding (GST–PHD1 (KDM5A) Y294F) | Kd (PHD1KDM5B) [µM] | binding result [2] | binding result [3] | binding result [4] | binding result [5] | binding result [6]
1 | H3 10mer: H3 10mer (A1–S10) | low–micromolar affinity |  |  |  |  |  |  | 
2 | H3K4me1: H3K4me1 10mer peptide | strong interactions, comparable to those with unmodified H3 |  |  |  |  |  |  | 
3 | H3K4me2: H3K4me2 10mer peptide |  | minimal impact on binding | > 80 |  |  |  |  | 
4 | H3K4me3: H3K4me3 10mer peptide |  | minimal impact on binding | > 80 |  |  |  |  | 
5 | B1 |  |  |  | binds | binds | binds | binds | binds
6 | B2 |  |  |  | binds | binds | binds | binds | binds
7 | B3 |  |  |  | binds |  |  | binds | binds
8 | B4 |  |  |  | binds | binds | binds | binds | binds
